In the library only some 5.4% were active in any assay of this set; here they are far more common.
PostGolgi ctrl – growth of the yeast control strain, post-Golgi counter-screen; efflux-deficient yeast background strain, growth absorbance A615, 16 h; inhibition, % at 10 µM; 98,000 compounds, 5% hits
tolC growth inh – E. coli tolC mutant growth inhibition; growth inhibition, % at 10 µM (by protocol); AID 573; E. coli BW25113 tolC mutant growth, OD615; 65,000 compounds, 2.2% hits;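 active = growth inhibition at or above a cutoff equal to the mean over every tested compound plus 3 SD, cut at about 60% in these data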;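 also: growth measured after 20 h incubation at 37 °C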
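Material: E. coli BW25113 ΔtolC::kan, tolC deletion mutant strain. Measure: percent growth inhibition. Schedule: 37 °C, 20 h exposure. Doses: single-point testing at 10 µM. Signal: A615 absorbance measurement. Buffer or medium: kanamycin-containing LB broth (50 µg/mL).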
HePTP inhibitor – inhibitors of human HePTP phosphatase | P35236 | recombinant HePTP phosphatase activity, OD absorbance | 110,000 compounds, 0.64% hits | inhibition, % at 20 µM; in the data active = inhibition above about 50%
Target sequence (P35236 whole entry, looked up): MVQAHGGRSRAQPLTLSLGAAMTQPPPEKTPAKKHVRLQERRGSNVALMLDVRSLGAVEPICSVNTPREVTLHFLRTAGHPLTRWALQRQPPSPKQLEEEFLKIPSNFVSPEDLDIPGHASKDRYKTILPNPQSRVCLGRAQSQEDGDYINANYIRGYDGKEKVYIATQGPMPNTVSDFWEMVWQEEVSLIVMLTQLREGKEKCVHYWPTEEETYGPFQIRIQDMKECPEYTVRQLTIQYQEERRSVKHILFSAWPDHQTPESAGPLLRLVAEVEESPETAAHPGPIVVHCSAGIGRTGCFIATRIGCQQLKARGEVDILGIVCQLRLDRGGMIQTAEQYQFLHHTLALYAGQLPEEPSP
PLAP act – human PLAP activation; P05187; purified PLAP enzyme, luminescent substrate read-out; stronger effect = higher value; activation fold at 20 µM; AID 696; 96,000 compounds, 1.2% hits; in the data active = activation fold above about 2
PostGolgi yeast – growth inhibition of a yeast mutant, post-Golgi transport screen. 98,000 compounds, 0.9% hits. AID 739. post-Golgi transport phenotypic cell assay. inhibition, % at 10 µM;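 also: yeast cells grown in 1536-well plates; yeast grown about 18 h at 30C before absorbance read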
E coli WT exp – blocks growth of wild type E. coli BW25113; AID 710; 98,000 compounds, 0.15% hits; OD600 absorbance; growth inhibition, % at 100 µM;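 active = growth inhibition above about 50% at one test dose, limit read from the data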;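 also: growth measured after 20 h incubation at 37 °C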
Numbers stand for hits. Rule as the data show it, unless noted: active = inhibition above about 30%; inactive = the rest.

How did CCNC(=S)Nc1ccc(C(=O)O)cc1 do in these assays?
HePTP inhibitor: inactive

How did COc1ccc(OC)c(N(CC(=O)Nc2cccnc2)S(=O)(=O)c2ccccc2)c1 do in these assays?
PostGolgi ctrl: inactive; PLAP act: 2.2; PostGolgi yeast: inactive; E coli WT exp: inactive

What do the screens show for `N#C/C(=C/C=C/c1ccco1)C(=O)Nc1cccc(Br)c1`?
HePTP inhibitor: inactive

What do the screens show for `O=C1CC(N(CCc2ccccc2)C(=O)c2ccccc2)C(=O)N1c1ccccc1` (stereo not given)?
HePTP inhibitor: inactive

How did C=CCc1ccccc1OCCn1cc(C=C2C(=O)NC(=O)NC2=O)c2ccccc21 do in these assays?
HePTP inhibitor: inactive

Results for CC(=O)N1CCN(c2ccccc2NC(=O)COc2ccc(Cl)cc2Cl)CC1 ?
PostGolgi ctrl: 50; tolC growth inh: inactive; HePTP inhibitor: inactive; PLAP act: inactive; PostGolgi yeast: inactive; E coli WT exp: inactive

What do the screens show for `COc1cc(C=O)c(Br)cc1OCc1ccc(Cl)cc1`?
HePTP inhibitor: inactive

How did Cc1cccnc1Nc1nc(-c2ccc(O)c(O)c2)cs1 do in these assays?
PostGolgi ctrl: 82.5; PLAP act: inactive; PostGolgi yeast: inactive; E coli WT exp: inactive

Results for CC(C)(C)c1ccc(OCCOc2cccc(C=C3C(=O)NC(=O)NC3=O)c2)cc1 ?
HePTP inhibitor: inactive

Results for O=C(CSc1ccccc1Cl)N1CCC(c2nc3ccccc3s2)CC1 ?
PostGolgi ctrl: 64; PLAP act: inactive; PostGolgi yeast: inactive; E coli WT exp: inactive

What do the screens show for `CC(C)c1ccc(C2/C(=C(\O)c3ccccc3)C(=O)C(=O)N2CCN(C)C)cc1` (stereo not given)?
HePTP inhibitor: inactive

What do the screens show for `C=CCn1c(C)cc(C(=O)CSc2nc3ccccc3[nH]2)c1C`?
PostGolgi ctrl: inactive; PLAP act: inactive; PostGolgi yeast: inactive; E coli WT exp: inactive

How did Cc1ccc(Cl)cc1N1CCN(Cc2nc3ccsc3c(=O)[nH]2)CC1 do in these assays?
PostGolgi ctrl: inactive; PLAP act: 2.3; PostGolgi yeast: inactive; E coli WT exp: inactive

How did O=C(CN(c1cccc(Cl)c1)S(=O)(=O)c1ccccc1)NCCSc1nc2ccccc2s1 do in these assays?
HePTP inhibitor: inactive

What do the screens show for `Cc1cc2n(n1)C(c1ccc3c(c1)OCO3)Nc1c(C)cccc1-2` (stereo not given)?
PostGolgi ctrl: inactive; tolC growth inh: 71; HePTP inhibitor: inactive; PLAP act: inactive; PostGolgi yeast: inactive; E coli WT exp: inactive

How did O=C1NC(=O)N(c2cccc(F)c2)C(=O)/C1=C/c1ccc(OCc2cccc(C(=O)O)c2)cc1 do in these assays?
HePTP inhibitor: inactive

Results for CCOC(=O)Nc1ccc2c(C)cc(=O)oc2c1 ?
PostGolgi ctrl: 33.5; tolC growth inh: inactive; HePTP inhibitor: inactive; PLAP act: inactive; PostGolgi yeast: inactive; E coli WT exp: inactive

Results for CC(=O)Nc1cccc(N(C)S(C)(=O)=O)c1 ?
PostGolgi ctrl: inactive; tolC growth inh: inactive; HePTP inhibitor: inactive; PLAP act: inactive; PostGolgi yeast: inactive; E coli WT exp: inactive

What do the screens show for `O=C(O)c1cc(NC(=O)c2ccc3c(c2)C(=O)N(C2CCCCC2)C3=O)cc(C(=O)O)c1`?
HePTP inhibitor: inactive

What do the screens show for `Cc1ccc(-c2csc3nnc(SCC(=O)Nc4cccc(C)n4)n23)cc1`?
PostGolgi ctrl: inactive; tolC growth inh: inactive; HePTP inhibitor: inactive; PLAP act: inactive; PostGolgi yeast: 35; E coli WT exp: inactive

Results for C=CCn1c(C)cc(C(=O)CSc2nnc(NCc3ccccc3)s2)c1C ?
PostGolgi ctrl: 96.4; tolC growth inh: inactive; HePTP inhibitor: inactive; PostGolgi yeast: 62.5; E coli WT exp: inactive

Results for Cc1sc(NC(=O)CN2CCOCC2)c(C(=O)c2ccccc2)c1C ?
PostGolgi ctrl: inactive; HePTP inhibitor: inactive; PLAP act: inactive; PostGolgi yeast: 35; E coli WT exp: inactive

What do the screens show for `Cc1ccccc1OCCCCc1c(C)n[nH]c1C`?
PostGolgi ctrl: 46; tolC growth inh: 100; HePTP inhibitor: inactive; PLAP act: inactive; PostGolgi yeast: inactive; E coli WT exp: inactive

What do the screens show for `COC(=O)c1ccc(NC(=O)CC(c2ccccc2)c2ccccc2)cc1`?
HePTP inhibitor: inactive

What do the screens show for `CSc1ccc(-c2nc3cnccn3c2Nc2ccc3c(c2)OCO3)cc1`?
PostGolgi ctrl: inactive; PLAP act: inactive; PostGolgi yeast: inactive; E coli WT exp: inactive

What do the screens show for `COc1cc([N+](=O)[O-])ccc1NC(=S)NC(=O)/C=C/c1ccccc1`?
HePTP inhibitor: inactive

How did CCOn1c(=O)c(-c2cccs2)[n+]([O-])c2ccccc21 do in these assays?
PostGolgi ctrl: 41.5; HePTP inhibitor: inactive; PLAP act: inactive; PostGolgi yeast: inactive; E coli WT exp: inactive

What do the screens show for `CCCc1cc(NCCCCO)n2c(nc3ccccc32)c1C#N`?
PostGolgi ctrl: inactive; tolC growth inh: inactive; HePTP inhibitor: inactive; PLAP act: inactive; PostGolgi yeast: 35; E coli WT exp: inactive

How did C=CCn1c(C)cc(C(=O)CSc2nc3ccccc3c(=O)[nH]2)c1C do in these assays?
PostGolgi ctrl: 89.0; tolC growth inh: inactive; HePTP inhibitor: inactive; PLAP act: inactive; PostGolgi yeast: inactive; E coli WT exp: inactive

How did CC(O)C1CCC2C3CC[C@H]4CC(O)CCC4(C)C3CC3(OCCO3)C12C (stereo not given in full) do in these assays?
PostGolgi ctrl: 33; PLAP act: inactive; PostGolgi yeast: inactive; E coli WT exp: inactive

Results for Cc1ccc(NC(=O)CN(c2cccc(Br)c2)S(=O)(=O)c2ccccc2)cc1C ?
HePTP inhibitor: inactive

How did COCCOC(=O)c1ccc(NC(=O)COc2ccc(-c3ccc(C)cc3)cc2)cc1 do in these assays?
HePTP inhibitor: inactive

Results for O=C1S/C(=C/c2ccc(-c3ccc(F)cc3)o2)C(=O)N1c1ccccc1 ?
HePTP inhibitor: inactive

Results for Cc1ccc(Nc2nc(Nc3cccc([N+](=O)[O-])c3)nc(SC(=S)N3CCOCC3)n2)cc1 ?
HePTP inhibitor: inactive

Results for CCOc1ccc2[nH]c(=O)c(CN(Cc3cccs3)C(CC)c3nnnn3C(C)(C)CC)cc2c1 (stereo not given) ?
PostGolgi ctrl: 37; tolC growth inh: inactive; HePTP inhibitor: inactive; PLAP act: inactive; PostGolgi yeast: inactive; E coli WT exp: inactive

Results for Cc1noc(C)c1COC(=O)c1ccc2c(c1)OCO2 ?
PostGolgi ctrl: 43; tolC growth inh: inactive; HePTP inhibitor: inactive; PLAP act: inactive; PostGolgi yeast: inactive; E coli WT exp: inactive
